Test results: ChEMBL document CHEMBL1138825, “N-phenylphenylglycines as novel corticotropin releasing factor receptor antagonists” (J Med Chem, 2004)

Key:
[1] = target: T1, Corticotropin-releasing factor receptor 1 (Homo sapiens, UniProt P34998); assay: Binding affinity towards human corticotropin releasing factor (h-CRF1) receptor
T1 sequence (P34998 whole entry): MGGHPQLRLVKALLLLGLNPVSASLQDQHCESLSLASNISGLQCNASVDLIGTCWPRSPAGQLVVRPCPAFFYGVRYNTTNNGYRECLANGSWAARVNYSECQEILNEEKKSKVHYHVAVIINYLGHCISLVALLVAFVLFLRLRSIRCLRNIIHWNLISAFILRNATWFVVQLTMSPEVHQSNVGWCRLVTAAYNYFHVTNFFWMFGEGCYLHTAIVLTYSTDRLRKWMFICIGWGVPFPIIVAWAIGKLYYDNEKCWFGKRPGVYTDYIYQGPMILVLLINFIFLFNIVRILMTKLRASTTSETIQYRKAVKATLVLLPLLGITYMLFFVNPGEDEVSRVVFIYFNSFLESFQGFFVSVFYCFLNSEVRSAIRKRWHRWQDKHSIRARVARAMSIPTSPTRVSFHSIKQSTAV
How it was run: (§1)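 Ki values were measured in duplicate. If the duplicate Ki values differed by more than 15%, further duplicate runs were done until this criterion was met, and the determinations were averaged. Mean Ki is reported where there was more than one determination. Internal control compounds were run on every plate.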

[2] = target: T1, Corticotropin-releasing factor receptor 1; assay: Binding affinity of compound towards human Corticotropin releasing factor receptor 1
[3] = target: T2, 5-hydroxytryptamine receptor 1A (Homo sapiens, UniProt P08908); assay: Binding affinity of compound towards serotonin 5-hydroxytryptamine 1A receptor; inactive at 10 uM
T2 sequence (P08908 whole entry): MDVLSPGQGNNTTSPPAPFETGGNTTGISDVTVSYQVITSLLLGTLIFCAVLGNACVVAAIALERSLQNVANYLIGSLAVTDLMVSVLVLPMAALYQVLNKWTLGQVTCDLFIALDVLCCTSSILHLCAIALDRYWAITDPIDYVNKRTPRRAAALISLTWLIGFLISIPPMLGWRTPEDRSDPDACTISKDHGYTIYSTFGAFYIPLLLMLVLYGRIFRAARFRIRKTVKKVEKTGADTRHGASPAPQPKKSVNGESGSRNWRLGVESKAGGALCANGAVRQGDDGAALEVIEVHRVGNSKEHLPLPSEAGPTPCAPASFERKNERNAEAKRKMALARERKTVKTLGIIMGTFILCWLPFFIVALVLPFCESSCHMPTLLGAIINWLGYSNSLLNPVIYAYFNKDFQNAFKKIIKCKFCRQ

[4] = target: 5-hydroxytryptamine receptor 1B (Homo sapiens, UniProt P28222); assay: Binding affinity of compound towards serotonin 5-hydroxytryptamine 1B receptor; inactive at 10 uM
[5] = target: 5-hydroxytryptamine receptor 2A (Homo sapiens, UniProt P28223); assay: Binding affinity of compound towards serotonin 5-hydroxytryptamine 2A receptor; inactive at 10 uM
[6] = target: 5-hydroxytryptamine receptor 1D (Homo sapiens, UniProt P28221); assay: Binding affinity of compound towards serotonin 5-hydroxytryptamine 1D receptor; inactive at 10 uM
[7] = target: 5-hydroxytryptamine receptor 7 (Homo sapiens, UniProt P34969); assay: Binding affinity of compound towards serotonin 5-hydroxytryptamine 7 receptor; inactive at 10 uM
[8] = target: 5-hydroxytryptamine receptor 6 (Homo sapiens, UniProt P50406); assay: Binding affinity of compound towards serotonin 5-hydroxytryptamine 6 receptor; inactive at 10 uM
[9] = Compound was evaluated for total body clearance; format: ADME; conditions: read-out: Activity (converted)
[10] = Compound was evaluated for volume of distribution at steady state; format: ADME; conditions: read-out: Activity
[11] = Compound was evaluated for half-life period; format: ADME
How it was run: (§2)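 Cassette dosing in beagle dogs (n = 2 per route), with each compound given alongside seven others. Oral dose was 1 mg/kg, with sampling at 0, 0.5, 1, 2, 4, 6, 8 and 24 h. Plasma drug levels were measured by LC/MS/MS.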

[12] = Compound was evaluated for oral bioavailability; format: ADME, organism-based; conditions: in vivo, read-out: Bioavailabiility; how it was run: as §2
[13] = target: T1, Corticotropin-releasing factor receptor 1; assay: Binding affinity of compound towards human corticotropin releasing factor (h-CRF1) receptor showed a 2-fold activity in racemic mixture; how it was run: as §1
[14] = target: T1, Corticotropin-releasing factor receptor 1; assay: Binding affinity of compound towards human corticotropin releasing factor (h-CRF1) receptor showed a 2-fold activity in racemic mixture; inactive; how it was run: as §1
[15] = target: T1, Corticotropin-releasing factor receptor 1; assay: Binding affinity of compound towards human corticotropin releasing factor (h-CRF1) receptor; inactive; how it was run: as §1
[16] = target: T3, Corticotropin-releasing factor receptor 2 (Homo sapiens, UniProt Q13324); assay: Binding affinity of compound towards human Corticotropin releasing factor receptor 2; inactive at 10 uM
T3 sequence (Q13324 whole entry): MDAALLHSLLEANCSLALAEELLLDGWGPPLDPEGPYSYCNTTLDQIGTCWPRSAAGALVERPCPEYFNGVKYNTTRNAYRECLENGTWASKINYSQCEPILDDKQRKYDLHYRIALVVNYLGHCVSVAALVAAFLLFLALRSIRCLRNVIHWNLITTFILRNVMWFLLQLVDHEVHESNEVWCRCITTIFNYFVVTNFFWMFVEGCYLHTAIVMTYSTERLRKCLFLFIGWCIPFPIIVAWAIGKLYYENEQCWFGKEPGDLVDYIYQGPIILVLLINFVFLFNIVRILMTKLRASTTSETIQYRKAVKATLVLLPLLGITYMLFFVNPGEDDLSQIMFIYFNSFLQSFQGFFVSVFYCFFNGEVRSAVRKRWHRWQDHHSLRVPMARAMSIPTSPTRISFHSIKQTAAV

5-hydroxytryptamine receptor 6, sequence (P50406 whole entry): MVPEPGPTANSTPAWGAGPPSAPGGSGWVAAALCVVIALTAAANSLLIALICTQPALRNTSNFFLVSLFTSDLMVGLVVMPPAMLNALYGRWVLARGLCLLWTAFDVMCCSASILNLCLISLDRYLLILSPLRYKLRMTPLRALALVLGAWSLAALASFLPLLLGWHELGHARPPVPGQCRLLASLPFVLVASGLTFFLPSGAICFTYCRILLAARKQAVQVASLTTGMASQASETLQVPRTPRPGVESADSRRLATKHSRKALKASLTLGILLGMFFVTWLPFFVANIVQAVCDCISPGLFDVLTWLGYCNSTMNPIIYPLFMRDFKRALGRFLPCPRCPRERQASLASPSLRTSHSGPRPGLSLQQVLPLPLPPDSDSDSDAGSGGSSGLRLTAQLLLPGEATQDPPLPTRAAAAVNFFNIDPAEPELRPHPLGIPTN
5-hydroxytryptamine receptor 2A, sequence (P28223 whole entry): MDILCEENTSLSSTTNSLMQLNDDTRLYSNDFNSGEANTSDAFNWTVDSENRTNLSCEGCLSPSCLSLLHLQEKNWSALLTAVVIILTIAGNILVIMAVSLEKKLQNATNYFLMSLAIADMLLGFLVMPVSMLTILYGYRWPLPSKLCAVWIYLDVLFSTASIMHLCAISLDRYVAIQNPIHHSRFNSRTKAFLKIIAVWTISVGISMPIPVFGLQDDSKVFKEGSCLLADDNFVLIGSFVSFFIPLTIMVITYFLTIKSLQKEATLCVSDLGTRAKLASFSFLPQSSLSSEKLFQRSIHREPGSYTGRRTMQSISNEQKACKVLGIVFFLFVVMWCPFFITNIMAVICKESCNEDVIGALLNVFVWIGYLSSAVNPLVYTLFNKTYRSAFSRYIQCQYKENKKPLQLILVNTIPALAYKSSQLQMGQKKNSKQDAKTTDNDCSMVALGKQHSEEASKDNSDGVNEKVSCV
5-hydroxytryptamine receptor 1D, sequence (P28221 whole entry): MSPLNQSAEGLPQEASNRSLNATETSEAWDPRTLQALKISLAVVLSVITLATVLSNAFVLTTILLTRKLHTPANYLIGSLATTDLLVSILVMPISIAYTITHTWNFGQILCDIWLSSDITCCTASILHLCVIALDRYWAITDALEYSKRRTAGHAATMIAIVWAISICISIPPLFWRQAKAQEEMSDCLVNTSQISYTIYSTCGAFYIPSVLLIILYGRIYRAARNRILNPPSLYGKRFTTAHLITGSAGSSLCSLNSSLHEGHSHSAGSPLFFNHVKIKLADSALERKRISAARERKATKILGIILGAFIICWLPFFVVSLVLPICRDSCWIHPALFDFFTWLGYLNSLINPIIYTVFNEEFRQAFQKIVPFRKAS
5-hydroxytryptamine receptor 1B, sequence (P28222 whole entry): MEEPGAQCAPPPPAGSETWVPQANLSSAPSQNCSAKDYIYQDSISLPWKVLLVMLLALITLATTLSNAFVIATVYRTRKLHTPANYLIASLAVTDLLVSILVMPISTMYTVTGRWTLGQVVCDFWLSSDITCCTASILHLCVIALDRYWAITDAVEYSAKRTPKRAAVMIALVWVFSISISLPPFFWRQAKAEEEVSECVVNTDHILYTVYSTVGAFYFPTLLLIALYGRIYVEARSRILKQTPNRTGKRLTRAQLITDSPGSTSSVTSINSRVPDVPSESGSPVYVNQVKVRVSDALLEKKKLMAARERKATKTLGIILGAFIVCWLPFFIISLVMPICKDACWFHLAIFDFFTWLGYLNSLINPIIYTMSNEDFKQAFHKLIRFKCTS
5-hydroxytryptamine receptor 7, sequence (P34969 whole entry): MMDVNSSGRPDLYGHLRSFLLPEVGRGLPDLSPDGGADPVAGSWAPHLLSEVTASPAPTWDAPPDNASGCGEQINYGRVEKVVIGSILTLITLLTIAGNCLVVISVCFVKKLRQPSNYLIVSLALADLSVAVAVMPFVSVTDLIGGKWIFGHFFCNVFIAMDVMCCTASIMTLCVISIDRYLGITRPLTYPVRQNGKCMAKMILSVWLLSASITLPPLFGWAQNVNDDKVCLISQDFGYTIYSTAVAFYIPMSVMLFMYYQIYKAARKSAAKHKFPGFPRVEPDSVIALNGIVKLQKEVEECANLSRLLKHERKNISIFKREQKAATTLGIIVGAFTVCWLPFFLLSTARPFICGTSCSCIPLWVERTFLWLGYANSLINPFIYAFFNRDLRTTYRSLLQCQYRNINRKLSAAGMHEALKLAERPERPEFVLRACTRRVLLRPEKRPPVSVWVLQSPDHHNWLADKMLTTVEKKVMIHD

Ki [1] [nM] | SMILES | further results
922 | Cc1ccc(NC(C(=O)CCc2ccncc2)c2ccccc2C)c(Cl)c1 (stereo not given) | –
469 | Cc1ccccc1C(Nc1ccc(Cl)cc1C(F)(F)F)C(=O)CCc1ccncc1 (stereo not given) | –
1000 | O=C(CCc1ccncc1)C(Nc1ccc(Cl)cc1Cl)c1ccccc1C(F)(F)F (stereo not given) | –
> 10000 | COc1ccc(C(Nc2ccc(C)cc2Cl)C(=O)CCc2ccncc2)c(OC)c1 (stereo not given) | –
> 10000 | Cc1ccccc1C(Nc1ccc(Cl)cc1Cl)C(=O)c1cccc(O)c1 (stereo not given) | –
> 10000 | COc1ccc(OC)c(C(Nc2ccc(C)cc2Cl)C(=O)CCc2ccncc2)c1 (stereo not given) | –
370 | Cc1ccccc1C(Nc1ccc(Cl)cc1Cl)C(=O)CCc1ccncc1 (stereo not given) | –
> 10000 | Cc1ccc(NC(C(=O)CCc2ccncc2)c2ccc(Cl)cc2)c(Cl)c1 (stereo not given) | –
> 10000 | Cc1ccc(NC(C(=O)CCc2cccnc2)c2ccccc2Br)c(Cl)c1 (stereo not given) | –
439 | Cc1ccc(NC(C(=O)CCc2ccncc2)c2ccccc2C)c(F)c1 (stereo not given) | –
330 | CCc1ccccc1C(Nc1ccc(Cl)cc1Cl)C(=O)CCc1ccncc1 (stereo not given) | –
> 10000 | Cc1ccc(C(Nc2ccc(C)cc2Cl)C(=O)CCc2ccncc2)cc1 (stereo not given) | –

The next lines start with the compound.

SMILES | Ki [1] [nM] | further results
COc1ccc(C(=O)C(Nc2ccc(Cl)cc2Cl)c2ccccc2C)cc1O (stereo not given) | 387 | –
O=C(CCc1ccncc1)C(Nc1ccc(Cl)cc1Cl)c1ccccc1Br (stereo not given) | 204 | –
Cc1ccccc1[C@H](Nc1ccc(Cl)cc1Cl)C(=O)CCc1ccncc1 | 3180 | –
Cc1ccc(NC(C(=O)CCc2ccncc2)c2ccccc2)c(Cl)c1 (stereo not given) | > 10000 | –
Cc1ccc(NC(C(=O)CCc2ccncc2)c2ccccc2F)c(Cl)c1 (stereo not given) | – | Ki [2]: > 10000 nM
Cc1cccc(C)c1C(Nc1ccc(Cl)cc1Cl)C(=O)CCc1ccncc1 (stereo not given) | 338 | –
Cc1cc(F)ccc1C(Nc1ccc(Cl)cc1Cl)C(=O)CCc1ccncc1 (stereo not given) | 512 | –
COc1ccc(C(=O)C(Nc2ccc(C)cc2Cl)c2ccccc2Br)cc1O (stereo not given) | 1070 | –
Cc1ccc(NC(C(=O)CCc2ccncc2)c2ccccc2C(C)C)c(Cl)c1 (stereo not given) | 3300 | –
Cc1ccc(NC(C(=O)CCc2ccncc2)c2cccc(Cl)c2)c(Cl)c1 (stereo not given) | > 5000 | –
Cc1ccc(NC(C(=O)CCc2ccccn2)c2ccccc2Br)c(Cl)c1 (stereo not given) | > 10000 | –
Cc1ccc(NC(C(=O)CCc2ccccc2)c2ccccc2Br)c(Cl)c1 (stereo not given) | > 10000 | –
Cc1ccc(NC(C(=O)CCc2ccc(F)cc2)c2ccccc2Br)c(Cl)c1 (stereo not given) | > 10000 | –
Cc1ccc(NC(C(=O)Cc2ccncc2)c2ccccc2Br)c(Cl)c1 (stereo not given) | > 10000 | –
Cc1ccc(NC(C(=O)CCc2ccncc2)c2ccccc2C)c(C(F)(F)F)c1 (stereo not given) | 641 | –
Cc1ccccc1[C@@H](Nc1ccc(Cl)cc1Cl)C(=O)CCc1ccncc1 | 154 | Ki [3]: Not Active; Ki [4]: Not Active; Ki [5]: Not Active; Ki [6]: Not Active; Ki [7]: Not Active; Ki [8]: Not Active; clearance [9]: 21.7 mL/min/kg; Vd [10]: 1.8 L/kg; half-life [11]: 1.7 h; bioavailability [12]: 7%

SMILES | Ki [1] [nM] | further results
COc1ccccc1C(Nc1ccc(C)cc1Cl)C(=O)CCc1ccncc1 (stereo not given) | > 10000 | –
Cc1ccc(NC(C(=O)CCc2cnc[nH]2)c2ccccc2Br)c(Cl)c1 (stereo not given) | > 10000 | –
Cc1ccc(N[C@@H](C(=O)CCc2ccncc2)c2ccccc2Br)c(Cl)c1 | – | Ki [13]: 546 nM
COc1cccc(OC)c1C(Nc1ccc(C)cc1Cl)C(=O)CCc1ccncc1 (stereo not given) | > 10000 | –
Cc1ccc(N[C@H](C(=O)CCc2ccncc2)c2ccccc2Br)c(Cl)c1 | – | Ki [14]: Not Active
COc1ccc(C(=O)C(Nc2ccc(Cl)cc2Cl)c2ccccc2C)cc1OC (stereo not given) | > 10000 | –
C=Cc1ccccc1C(Nc1ccc(C)cc1Cl)C(=O)CCc1ccncc1 (stereo in doubt; 4) | 752 | –
O=C(CCc1ccncc1)C(Nc1ccccc1Cl)c1ccccc1Br (stereo not given) | 7330 | –
COc1cccc(C(Nc2ccc(C)cc2Cl)C(=O)CCc2ccncc2)c1 (stereo not given) | > 10000 | –
CN(c1ccccc1Cl)C(C(=O)CCc1ccncc1)c1ccccc1Br (stereo not given) | > 10000 | –
Cc1ccc(N[C@H](C(=O)CCc2ccncc2)c2ccccc2C)c(Cl)c1 | – | Ki [15]: Not Active
C=Cc1ccccc1C(Nc1ccc(C)cc1Cl)C(=O)CCc1ccncc1 (stereo in doubt; 32) | 752 | –
Cc1cccc(C(Nc2ccc(C)cc2Cl)C(=O)CCc2ccncc2)c1 (stereo not given) | > 10000 | –
Cc1ccc(NC(C(=O)CCc2ccncc2)c2ccccc2Br)c(Cl)c1 (stereo not given) | – | Ki [16]: Not Active; Ki [2]: 1040 nM
CC(=O)Nc1cccc(C(=O)C(Nc2ccc(Cl)cc2Cl)c2ccccc2Br)c1 (stereo not given) | 514 | –
Cc1ccc(N[C@@H](C(=O)CCc2ccncc2)c2ccccc2C)c(Cl)c1 | 244 | –
